From ChEMBL document CHEMBL1123678, “Octahydropyrazino[2',3':3,4]pyrido[1,2-a]indoles. A new class of potent antihypertensive agents” (1987)

Columns and labels:
[1] = system: Rattus norvegicus; assay: Antihypertensive activity was determined in cannulated spontaneously hypertensive rats(SHR) and maximum decrease of mean arterial blood pressure (MABP) at 50 mg/kg oral dose; format: functional, Artery
Outline: (§1)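 Cannulated SHR given compound by gastric gavage in 0.5% methylcellulose (5 mL/kg), doses 0.1–50 mg/kg, 4–8 animals per dose, after 1-h equilibration. MABP recorded for 4 h; maximal % decrease reported with time to peak effect. Significance by two-way analysis of variance.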

[2] = system: Rattus norvegicus; assay: Antihypertensive activity was determined in cannulated spontaneously hypertensive rats(SHR) and heart rate response was reported to be reduce by 10-25% after 4 hr at a dose of 50 mg/kg; format: functional, organism-based; set-up: dose 50 mg/kg
[3] = system: Rattus norvegicus; assay: Antihypertensive activity was determined in cannulated spontaneously hypertensive rats(SHR) and maximum decrease of mean arterial blood pressure (MABP) at 10 mg/kg oral dose; format: functional, Artery; outline: as §1
[4] = system: Rattus norvegicus; assay: Vasopressor responses to epinephrine as a measure of the alpha-1-adrenoceptor blocking activity at 10 mg/kg administered orally was reported to be reversed; format: functional, organism-based; set-up: dose 10 mg/kg
[5] = system: Rattus norvegicus; assay: Vasopressor responses to epinephrine as a measure of the alpha-1-adrenoceptor blocking activity at 10 mg/kg administered orally was reported to be antagonized; format: functional, organism-based; set-up: dose 10 mg/kg
[6] = system: Rattus norvegicus; assay: Antihypertensive activity was determined in cannulated spontaneously hypertensive rats(SHR) and maximum decrease of mean arterial blood pressure (MABP) at 1 mg/kg oral dose; format: functional, Artery; outline: as §1
[7] = system: Rattus norvegicus; assay: Antihypertensive activity was determined in cannulated spontaneously hypertensive rats(SHR) and maximum decrease of mean arterial blood pressure (MABP) at 2.5 mg/kg oral dose; format: functional, Artery; outline: as §1
[8] = system: Rattus norvegicus; assay: Vasopressor responses to epinephrine as a measure of the alpha-1-adrenoceptor blocking activity at 0.25 mg/kg administered orally was reported to be reversed; format: functional, organism-based; set-up: dose 0.25 mg/kg
[9] = system: Rattus norvegicus; assay: Vasopressor responses to epinephrine as a measure of the alpha-1-adrenoceptor blocking activity at 1 mg/kg administered orally was reported to be reversed; format: functional, organism-based; set-up: dose 1 mg/kg
[10] = system: Rattus norvegicus; assay: Vasopressor responses to epinephrine as a measure of the alpha-1-adrenoceptor blocking activity at 2.5 mg/kg administered orally was reported to be reversed; format: functional, organism-based; set-up: dose 2.5 mg/kg
[11] = system: Rattus norvegicus; assay: Antihypertensive activity was determined in cannulated spontaneously hypertensive rats(SHR) and heart rate response was reported to reduce by 10-25% after 4 hr at a peroral dose of 0.25 mg/kg; format: functional, organism-based; set-up: dose 0.25 mg/kg
[12] = system: Rattus norvegicus; assay: Antihypertensive activity was determined in cannulated spontaneously hypertensive rats(SHR) and heart rate response was reported to reduce by 10-25% after 4 hr at a peroral dose of 1.0 mg/kg; format: functional, organism-based; set-up: dose 1 mg/kg
[13] = system: Rattus norvegicus; assay: Antihypertensive activity was determined in cannulated spontaneously hypertensive rats(SHR) and heart rate response was reported to reduce by 10-25% after 4 hr at a peroral dose of 2.5 mg/kg; format: functional, organism-based; set-up: dose 2.5 mg/kg
[14] = system: Rattus norvegicus; assay: Antihypertensive activity was determined in cannulated spontaneously hypertensive rats(SHR) and marked bradycardia was reported at a dose of 10 mg/kg; format: functional, organism-based; set-up: dose 10 mg/kg
[15] = system: Rattus norvegicus; assay: Antihypertensive activity was determined in cannulated spontaneously hypertensive rats(SHR) and maximum decrease of mean arterial blood pressure (MABP) at 5 mg/kg oral dose; format: functional, Artery; outline: as §1
[16] = system: Rattus norvegicus; assay: Vasopressor responses to epinephrine as a measure of the alpha-1-adrenoceptor blocking activity at 1 mg/kg administered orally was reported to be antagonized; format: functional, organism-based; set-up: dose 1 mg/kg
[17] = system: Rattus norvegicus; assay: Antihypertensive activity was determined in cannulated spontaneously hypertensive rats(SHR) and heart rate response was reported to reduce by 10-25% after 4 hr at a peroral dose of 5 mg/kg; format: functional, organism-based; set-up: dose 5 mg/kg
[18] = system: Rattus norvegicus; assay: Antihypertensive activity was determined in cannulated spontaneously hypertensive rats(SHR) and heart rate response was reported to reduce by 10-25% after 4 hr at a peroral dose of 10 mg/kg; format: functional, organism-based; set-up: dose 10 mg/kg
[19] = system: Rattus norvegicus; assay: Antagonism of vasopressor responses to epinephrine as a measure of the alpha-1-adrenoceptor blocking activity at 5 mg/kg administered orally was reported to be reversed; format: functional, organism-based; set-up: dose 5 mg/kg
[20] = system: Rattus norvegicus; assay: Antihypertensive activity was determined in cannulated spontaneously hypertensive rats(SHR) and activity rating was given with respect to MABP values at 25 mg/kg oral dose;MABP reduced by 15-25% and an appreciable antihypertensive at 2.5-5 mg/kg; format: functional, organism-based; set-up: dose 25 mg/kg
[21] = system: Rattus norvegicus; assay: Antihypertensive activity was determined in cannulated spontaneously hypertensive rats(SHR) and maximum decrease of mean arterial blood pressure (MABP) at 25 mg/kg oral dose; format: functional, Artery; outline: as §1
[22] = system: Rattus norvegicus; assay: Vasopressor responses to epinephrine as a measure of the alpha-1-adrenoceptor blocking activity at 25 mg/kg administered orally was reported to be slightly; format: functional, organism-based; set-up: dose 25 mg/kg
[23] = system: Rattus norvegicus; assay: Antihypertensive activity was determined in cannulated spontaneously hypertensive rats(SHR) and heart rate response was reported to reduce by 10-25% after 4 hr at a peroral dose of 25 mg/kg; format: functional, organism-based; set-up: dose 25 mg/kg
[24] = system: Rattus norvegicus; assay: Vasopressor responses to epinephrine as a measure of the alpha-1-adrenoceptor blocking activity at 10 mg/kg administered orally was reported to be potentiated; format: functional, organism-based; set-up: dose 10 mg/kg

Row | SMILES | Decrease in MABP [1] [%] | Decrease in MABP [3] [%] | Activity [4] | Decrease in MABP [6] [%] | Decrease in MABP [7] [%] | Activity [10] | further results
1 | CCN1CCN(CC)[C@H]2c3c(C)c4ccccc4n3CC[C@H]21.Cl.Cl | 25 |  |  |  |  |  | HR [2]: Heart rate response was reported to be reduce by 10-25% after 4 hr at a dose of 25 mg/kg
2 | CCN1CCN(CC)C2c3c(C)c4cc(Br)ccc4n3CCC21.Cl (stereo not given) |  | 15 | Vasopressor response reversed |  |  |  | 
3 | Cc1c2n(c3ccccc13)CCC1C2N(C)CCN1C.Cl.Cl (stereo not given) | 12 |  |  |  |  |  | 
4 | Cc1c2n(c3ccccc13)CCC1C2NCCN1C(C)C.Cl.Cl (stereo not given) |  | 12 |  |  |  |  | Activity [5]: Vasopressor response antagonized
5 | CCN1CCN(C(C)C)C2CCn3c(c(C)c4ccccc43)C21 (stereo not given) |  | 56 | Vasopressor response reversed | 40 | 52 | Vasopressor response reversed | Activity [8]: Vasopressor response reversed; Activity [9]: Vasopressor response reversed; HR [11]: Heart rate response was reported to reduce by 10-25% after 4 hr at a peroral dose of 0.25 mg/kg; HR [12]: Heart rate response was reported to reduce by 10-25% after 4 hr at a peroral dose of 0.25 mg/kg; HR [13]: Heart rate response was reported to reduce by 10-25% after 4 hr at a peroral dose of 0.25 mg/kg
6 | Br.CCCN1CCN(CC)C2CCn3c(c(C)c4ccccc43)C21 (stereo not given) |  | 42 | Vasopressor response reversed | 13 | 24 | Vasopressor response reversed | HR [14]: Heart rate response was reported to reduce by 10-25% after 4 hr at a peroral dose of 1.0 mg/kg; Activity [9]: Vasopressor response reversed
7 | Cc1c2n(c3ccccc13)CCC1C2N(C)CCN1C (stereo not given) |  | 23 |  |  |  |  | Decrease in MABP [15]: 13%
8 | Br.CCCN1CCN(CCC)C2c3c(C)c4ccccc4n3CCC21 (stereo not given) |  | 18 | Antagonism reversed | 13 | 16 | Antagonism reversed | Decrease in MABP [15]: 12%; Activity [16]: Antagonism reversed; HR [17]: Heart rate response was reported to reduce by 10-25% after 4 hr at a peroral dose of 1.0 mg/kg; HR [12]: Heart rate response was reported to reduce by 10-25% after 4 hr at a peroral dose of 1.0 mg/kg; HR [18]: Heart rate response was reported to reduce by 10-25% after 4 hr at a peroral dose of 1.0 mg/kg; HR [13]: Heart rate response was reported to reduce by 10-25% after 4 hr at a peroral dose of 1.0 mg/kg; Activity [19]: Antagonism reversed
9 | CCN1CCN(C(C)C)C2CCn3c(c(C)c4cc(Br)ccc43)C21.Cl.Cl (stereo not given) | 20 |  |  |  |  |  | 
10 | Cc1c2n(c3ccccc13)CCC1NCCNC21 (stereo not given) |  | 19 |  |  |  |  | Activity rating [20]: MABP reduced by 15-25% and an appreciable antihypertensive at 2.5-5 mg/kg; Decrease in MABP [21]: 27%; Activity [22]: Vasopressor response potentiated; HR [23]: Heart rate response was reported to reduce by 10-25% after 4 hr at a peroral dose of 25 mg/kg; Activity [24]: Vasopressor response potentiated
